The source made the active and inactive calls. Where a SMILES comes first, the peptide text is derived from it. [ ]: non-standard residue; d: D form. ξ: configuration not given here. Dmt = Cc1cc(O)cc(C)c1C[C@H](N)C(=O)O; ξTiq(1-COOH) = O=C(O)C1NCCc2ccccc21
Legend:
[1] = tested on: Mus musculus; experiment: Antinociceptive activity in icv dosed C57BL/6J mouse assessed as latency to withdrawal tail after 30 mins by 55 degC warm-water tail withdrawal assay; assay type: functional
Summary of the method: (§1)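 Mouse 55 °C warm-water tail-withdrawal test with a baseline latency taken before dosing and a 15 s cut-off. Single i.c.v. injection of 5 µL into the lateral ventricle under light isoflurane. Latency measured at 10-min intervals, with dose–response values taken at peak: 20 min for peptides, 30 min for morphine. Mean % antinociception from 8 mice; ED₅₀ with 95% CI.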

[2] = tested on: Mus musculus; experiment: Antinociceptive activity in icv dosed C57BL/6J mouse assessed as latency to withdrawal tail administered first dose for 8 hrs followed by second dose measured after 30 mins by 55 degC warm-water tail withdrawal assay; assay type: functional
Summary of the method: (§2)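 Acute tolerance in the mouse 55 °C warm-water tail-withdrawal test, 15 s cut-off. First i.c.v. dose at time 0 (morphine 3 nmol or test peptide 2 nmol), then a second i.c.v. dose of 0.1–100 nmol 8 h later. Latency read 30 min after the second dose for morphine and 20 min for the peptide. n = 8 mice per point; ED₅₀ with 95% CI by nonlinear regression.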

[3] = tested on: Mus musculus; experiment: Antinociceptive activity in wild type C57BL/6J mouse assessed as latency to withdrawal tail at 100 nmol, icv treated with delta opioid receptor anatgonist naltrindole for 20 mins prior to compound treatment measured after 30 mins by 55 degC warm-water tail withdrawal assay; assay type: functional, organism-based
Summary of the method: (§3)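 Tail-withdrawal test at 55 °C, read 30 min after i.c.v. dosing (100 or 30 nmol), in MOR KO or KOR KO mice. Wild-type C57BL/6J mice were instead pretreated with naltrindole 20 mg/kg, route given as i.p. in the methods and s.c. in the legend, 20 min before dosing. n = 8 mice; one-way ANOVA with Tukey's test.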

[4] = target: T1, Delta-type opioid receptor (Homo sapiens, UniProt P41143); experiment: Agonist activity at delta opioid receptor (unknown origin) expressed in CHO cells assessed as inhibition of forskolin-induced cAMP production at 500 nM after 30 mins by europium cryptate/d2 dye-based FRET analysis relative to DPDPE; assay type: functional, cell-based
Summary of the method: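 DOR-expressing CHO cells, 20,000/well, exposed to test compound at 500 nM with 4 µM forskolin in PBS containing 1 mM IBMX for 30 min at room temperature. Cells then lysed with Europium cryptate and d2 acceptor reagents for 1 h, and cAMP read by FRET. Expressed as % of the 500 nM DPDPE response, n = 4.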

[5] = target: Mu-type opioid receptor (Homo sapiens) (UniProt P35372); experiment: Agonist activity at mu opioid receptor (unknown origin) expressed in HEK293 cells assessed as change in cell morphology at 3.3 uM measured over 30 mins by label free binding assay relative to DAMGO; assay type: cell-based
Summary of the method: (§4)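 Label-free biosensor (BIND) measuring cell spreading as increase in peak wavelength value. MOR in HEK293 cells, DOR in CHO cells, seeded 2 × 10⁴/well on fibronectin/collagen/albumin-coated plates and incubated overnight. Assay buffer was HBSS with 0.5–1% DMSO, equilibrated 30 min at room temperature before a baseline read. Compound added to a final 3.3 µM and read over 30 min. Response given as % of DAMGO 300 nM (MOR, n = 2) or DPDPE 10 nM (DOR, n = 4).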

[6] = tested on: Mus musculus; experiment: Antinociceptive activity in icv dosed C57BL/6J mouse assessed as latency to withdrawal tail after 20 mins by 55 degC warm-water tail withdrawal assay; assay type: functional; summary of the method: as §1
[7] = tested on: Mus musculus; experiment: Antinociceptive activity in kappa opioid receptor knock out mouse assessed as latency to withdrawal tail at 100 nmol, icv after 30 mins by 55 degC warm-water tail withdrawal assay; assay type: functional, organism-based; summary of the method: as §3
[8] = tested on: Mus musculus; experiment: Antinociceptive activity in mu opioid receptor knock out mouse assessed as latency to withdrawal tail at 100 nmol, icv after 30 mins by 55 degC warm-water tail withdrawal assay; assay type: functional, organism-based; summary of the method: as §3
[9] = target: Mu-type opioid receptor (Rattus norvegicus, UniProt P33535); experiment: Displacement of [3H]DAMGO from rat cortex mu opioid receptor after 30 mins by liquid scintillation counting analysis
Summary of the method: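 Rat cortex membranes prepared in 50 mM Tris pH 7.4, spun 16,500 rpm for 10 min, and incubated 30 min at 37 °C. Competition against [³H]DAMGO. Assay ended by filtration on BSA-soaked GF/B filters. Ki values are means of two experiments.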

[10] = tested on: Mus musculus; experiment: Toxicity in C57BL/6J mouse assessed as impairment of locomotor co-ordination at 100 nmol, icv administered 15 mins prior to assessment in accelerated speed trials measured over 60 mins by rotorod test; assay type: organism-based; conditions: in vivo, icv_or_intrathecal, 1 h
Summary of the method: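 Rotorod test after seven habituation trials, the last used as baseline. Mice given vehicle (50% DMSO) or 100 nmol i.c.v. Latency to fall recorded over 60 min and expressed as % change from baseline per 10 min. 8–18 mice; two-way ANOVA.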

[11] = Half life in rat brain homogenate at 10 uM; assay type: ADME, tissue-based
Summary of the method: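 Peptide at a final 10 µM in rat brain homogenate (protein 21.2 mg/mL), incubated at 37 °C. Aliquots quenched in acetonitrile with internal standard in triplicate, centrifuged, and analysed by LC-MS/MS in MRM mode. Half-life from pseudo-first-order loss of the analyte/internal-standard ratio; mean of at least three experiments ± SEM.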

[12] = target: Delta-type opioid receptor (Rattus norvegicus, UniProt P33533); experiment: Displacement of [3H]DPDPE from rat cortex delta opioid receptor after 2.5 hrs by liquid scintillation counting analysis
[13] = target: T1, Delta-type opioid receptor; experiment: Agonist activity at delta opioid receptor (unknown origin) expressed in CHO cells assessed as change in cell morphology at 3.3 uM measured over 30 mins by label free binding assay relative to DPDPE; assay type: cell-based; summary of the method: as §4
[14] = tested on: Mus musculus; experiment: Antinociceptive activity in icv dosed C57BL/6J mouse assessed as latency to withdrawal tail administered first dose for 8 hrs followed by second dose measured after 20 mins by 55 degC warm-water tail withdrawal assay; assay type: functional; summary of the method: as §2
[15] = tested on: Mus musculus; experiment: Antinociceptive activity in wild type C57BL/6J mouse assessed as latency to withdrawal tail at 30 nmol, icv treated with delta opioid receptor anatgonist naltrindole for 20 mins prior to compound addition measured after 30 mins by 55 degC warm-water tail withdrawal assay; assay type: functional, organism-based; summary of the method: as §3
[16] = tested on: Mus musculus; experiment: Antinociceptive activity in C57BL/6J mouse assessed as latency to withdrawal tail at 100 nmol, icv measured up to 80 mins by 55 degC warm-water tail withdrawal assay; assay type: functional, organism-based; summary of the method: as §1
[17] = tested on: Mus musculus; experiment: Antinociceptive activity in mu opioid receptor knock out mouse assessed as latency to withdrawal tail at 30 nmol, icv after 30 mins by 55 degC warm-water tail withdrawal assay; assay type: functional, organism-based; summary of the method: as §3
[18] = tested on: Mus musculus; experiment: Inhibition of delta opioid receptor agonist SNC-80-induced antinociceptive activity in C57BL/6J mouse assessed as latency to withdrawal tail at 30 nmol, icv administered 90 mins prior to SNC-80 treatment measured after 40 mins by 55 degC warm-water tail withdrawal assay; assay type: functional, organism-based
Summary of the method: (§5)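 C57BL/6J mice given 30 nmol i.c.v. 90 min before morphine 10 mg/kg i.p., U50,488 10 mg/kg i.p., or SNC-80 100 nmol i.c.v. Tail-withdrawal at 55 °C measured 40 min after the agonist. n = 8 mice; Student's t-test.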

[19] = tested on: Mus musculus; experiment: Inhibition of mu opioid receptor agonist morphine-induced antinociceptive activity in C57BL/6J mouse assessed as latency to withdrawal tail at 30 nmol, icv administered 90 mins prior to morphine treatment measured after 40 mins by 55 degC warm-water tail withdrawal assay; assay type: functional, organism-based; summary of the method: as §5
[20] = tested on: Mus musculus; experiment: Inhibition of kappa opioid receptor agonist U50,488-induced antinociceptive activity in C57BL/6J mouse assessed as latency to withdrawal tail at 30 nmol, icv administered 90 mins prior to U50,488 treatment measured after 40 mins by 55 degC warm-water tail withdrawal assay; assay type: functional, organism-based; summary of the method: as §5
[21] = target: T1, Delta-type opioid receptor; experiment: Agonist activity at delta opioid receptor (unknown origin) expressed in CHO cells assessed as change in cell morphology measured over 30 mins by label free binding assay; assay type: cell-based
Summary of the method: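 DOR-expressing CHO cells on coated plates in a label-free BIND biosensor, with the increase in peak wavelength value read over 30 min after compound addition. HBSS buffer with 0.5–1% DMSO, baseline read first. Points are means of two separate assays.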

[22] = tested on: Mus musculus; experiment: Antinociceptive activity in kappa opioid receptor knock out mouse assessed as latency to withdrawal tail at 30 nmol, icv after 30 mins by 55 degC warm-water tail withdrawal assay; assay type: functional, organism-based; summary of the method: as §3

T1 sequence (P41143 whole entry): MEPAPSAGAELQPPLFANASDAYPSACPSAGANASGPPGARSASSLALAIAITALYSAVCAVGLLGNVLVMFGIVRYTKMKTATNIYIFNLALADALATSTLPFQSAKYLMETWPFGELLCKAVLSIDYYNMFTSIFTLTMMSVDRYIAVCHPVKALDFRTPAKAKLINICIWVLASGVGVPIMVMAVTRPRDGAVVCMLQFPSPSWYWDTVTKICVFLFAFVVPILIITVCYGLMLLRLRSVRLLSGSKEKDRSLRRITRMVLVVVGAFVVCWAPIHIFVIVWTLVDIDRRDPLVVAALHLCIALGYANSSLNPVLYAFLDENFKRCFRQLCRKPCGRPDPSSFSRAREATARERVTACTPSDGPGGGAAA
Sequence of Mu-type opioid receptor (Homo sapiens) (P35372 whole entry): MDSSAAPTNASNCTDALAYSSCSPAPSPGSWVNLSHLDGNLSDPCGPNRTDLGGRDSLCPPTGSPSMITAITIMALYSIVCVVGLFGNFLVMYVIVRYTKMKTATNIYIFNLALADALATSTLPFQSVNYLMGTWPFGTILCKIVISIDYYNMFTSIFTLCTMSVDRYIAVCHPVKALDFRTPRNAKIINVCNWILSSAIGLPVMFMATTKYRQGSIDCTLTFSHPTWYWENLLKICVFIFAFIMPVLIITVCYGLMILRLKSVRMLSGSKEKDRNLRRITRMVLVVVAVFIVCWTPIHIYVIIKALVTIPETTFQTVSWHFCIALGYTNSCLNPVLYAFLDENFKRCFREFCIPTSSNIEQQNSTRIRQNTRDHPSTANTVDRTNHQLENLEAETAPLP
Sequence of Delta-type opioid receptor (Rattus norvegicus, UniProt P33533) (P33533 whole entry): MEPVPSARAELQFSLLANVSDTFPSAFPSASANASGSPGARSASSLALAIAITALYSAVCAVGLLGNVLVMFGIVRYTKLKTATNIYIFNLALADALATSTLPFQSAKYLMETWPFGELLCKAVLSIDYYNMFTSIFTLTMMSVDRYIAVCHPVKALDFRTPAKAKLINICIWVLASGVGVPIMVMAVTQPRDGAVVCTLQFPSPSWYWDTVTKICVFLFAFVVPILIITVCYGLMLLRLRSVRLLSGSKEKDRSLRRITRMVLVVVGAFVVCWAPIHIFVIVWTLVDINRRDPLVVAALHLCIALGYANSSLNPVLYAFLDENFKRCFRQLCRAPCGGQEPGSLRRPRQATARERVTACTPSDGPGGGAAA
Sequence of Mu-type opioid receptor (P33535 whole entry): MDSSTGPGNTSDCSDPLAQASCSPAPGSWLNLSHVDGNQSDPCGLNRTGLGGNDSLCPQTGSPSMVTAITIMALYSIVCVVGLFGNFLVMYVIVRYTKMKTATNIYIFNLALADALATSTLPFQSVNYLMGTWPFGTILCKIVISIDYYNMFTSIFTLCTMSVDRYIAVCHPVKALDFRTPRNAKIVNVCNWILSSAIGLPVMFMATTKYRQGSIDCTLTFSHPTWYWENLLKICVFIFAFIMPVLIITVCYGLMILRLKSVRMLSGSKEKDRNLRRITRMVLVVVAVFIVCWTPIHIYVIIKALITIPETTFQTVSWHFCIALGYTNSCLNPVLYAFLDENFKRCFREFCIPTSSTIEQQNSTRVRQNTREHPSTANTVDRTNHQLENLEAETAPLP

Structure (SMILES) | inhibition [4] | Activity [5] | Activity [6] | ED50 [6] | Ki [9] | Activity [10] | half-life at 10 µM [11] | Ki [12] | Activity [13] | also measured
CN1CC[C@]23c4c5ccc(O)c4O[C@H]2[C@@H](O)C=C[C@H]3[C@H]1C5 [MORPHINE] |  |  |  |  |  |  |  |  |  | Activity [1]: Dose-dependent effect; ED50 [1]: 2.35 nmol; ED50 [2]: 22.5 nmol
Cc1cc(O)cc(C)c1C[C@H](N)C(=O)N1CCc2ccccc2C1C(=O)N[C@@H](Cc1ccccc1)C(=O)N[C@@H](Cc1ccccc1)C(N)=O (stereo partly drawn) (H-[Dmt][ξTiq(1-COOH)]FF-NH2) | 73% | 61% | Dose-dependent effect | 21.7 nmol | 5 nM | Toxic | 6.11 min | 2 nM | 46% | Activity [3]: inactive; Activity [7]: inactive; Activity [8]: inactive
Cc1cc(O)cc(C)c1C[C@H](N)C(=O)N1CCc2ccccc2C1C(=O)N[C@@H](Cc1ccccc1)[C@@H](O)C(=O)N[C@@H](Cc1ccccc1)C(N)=O (stereo partly drawn) | 66% | 42% | Dose-dependent effect | 1.98 nmol | 8 nM | Non-toxic | > 120 min | 0.7 nM | 30% | ED50 [14]: 0.86 nmol; Activity [15]: inactive; Activity [16]: Active; Activity [17]: inactive; inhibition [18]: Active; inhibition [19]: inactive; inhibition [20]: inactive; EC50 [21]: 23 nM; Activity [22]: inactive

Source: ChEMBL document CHEMBL3407426, “Synthesis and biological evaluations of novel endomorphin analogues containing α-hydroxy-β-phenylalanine (AHPBA) displaying mixed μ/δ opioid receptor agonist and δ opioid receptor antagonist activities” (Eur J Med Chem, 2015)
